Laboratory results from ChEMBL document CHEMBL4513216, “Probing the Open Global Health Chemical Diversity Library for Multistage-Active Starting Points for Next-Generation Antimalarials” (ACS Infect Dis, 2020).

Test: Toxicity liver stage against HepG2, at 10uM
Type: cell-based
Design: test concentration 10 uM, cell line HepG2-A16-CD81EGFP
Settings: human, HepG2-A16-CD81EGFP cells; read-out: INHIBITION
Summary of the method: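 Uninfected HepG2-A16-CD81EGFP cells, 3 × 10^3 per well, 1536-well, plated on prespotted compound at 10 μM final, parasite-free screening media added to match infected plates; puromycin 10 μM positive, DMSO 0.5% negative; run in parallel with 48 h PbLuc assay at 37 °C, 5% CO2; viability by CellTiter-Glo luminescence, normalized to controls.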

Structure (SMILES) | cytotoxicity at 10 µM
CC(C)NC(=O)O[C@H]1COCCN(c2nc3ccccc3s2)C1 | -1.27%
O=C1N[C@@H]2CCN(C(=O)C3CC3)[C@@H]2C(=O)N1c1ccccc1 | 1.44%
CC1=C[C@@H](CN2CCOCC2)[C@H](C(C)C)C[C@H]1Cc1nnc(C)o1 | -5.07%
COc1cccc(CN2CC(O)CN(C(=O)C3CC3)CC2=O)c1OC (stereo unspecified) | -11.3%
CCN1Cc2ccccc2N(C(=O)C2CCC2)CCC1=O | -3.53%
CC(C)(C)n1ncc2c1NC(=O)CC2c1cccs1 (stereo unspecified) | 3.48%
CCOC(=O)CNC(=O)c1cc2n(n1)CCCO2 | 1.43%
O=C(c1nnn(-c2ccc(C(F)(F)F)cc2)n1)N1CC(O)C1 | -4.63%
Cc1cc(C(O)CCNC(=O)c2ccc(Cl)s2)c(C)o1 (stereo unspecified) | -1.22%
CN1C(=O)CCC12CCN(S(=O)(=O)c1ccccc1)CC2 | -9.75%
NC1CCc2c(ccc(=O)n2CC2CC2)C1 (stereo unspecified) | -4.37%
O=C(C1=CC2(CCNCC2)c2ccccc21)N1CCCC1 | -2.07%
CCCN1CCN(C(=O)c2ccc(Cn3cc(Br)cn3)cc2)CC1 | -6.11%
Cc1nn(Cn2ccc(C(=O)N3CCCC(C)C3)n2)c(C)c1Cl (stereo unspecified) | 2%
CCn1cc(CN2CCN(C(=O)c3cc(C)c(C)s3)CC2)c(C)n1 | 2.07%
Cc1cc(C(F)F)nn1C(C)C(=O)NCc1ncc[nH]1 (stereo unspecified) | 5.46%
O=C1NC2(CCc3ccccc31)CCN(C(=O)c1ccncc1)C2 (stereo unspecified) | 0.84%
CS(=O)(=O)N1CCC(c2cncc(Cl)n2)CC1 | 16%
Cn1ccc(C2CCCCCN2C(=O)c2cccnc2)n1 (stereo unspecified) | 6.16%
Cc1cnc(Nc2cccc(C3CCCN3C(=O)CO)n2)s1 (stereo unspecified) | -30.6%
CC(=O)N1CCCC1c1ccnc(Nc2cncnc2)n1 (stereo unspecified) | -25.6%

Structure (SMILES) | cytotoxicity at 10 µM
Cc1nc(Nc2ncccn2)cc(C2CCCN2C(C)C)n1 (stereo unspecified) | -17.3%
NC(=O)C1CCN(c2ncc(-c3cnccn3)c([C@H]3CCCO3)n2)CC1 | -0.24%
O=C(CSc1nnc(N2CCOCC2)s1)NC(=O)Nc1ccccc1 | 4.44%
COc1ccc(CN2CCC(C(N)=O)C2)c(Br)c1OC (stereo unspecified) | 5.15%
Cc1cc(S(C)(=O)=O)c(C)c(S(=O)(=O)NC2CCCC2)c1 | 12.8%
COc1ccc(CCNC(=O)C2CC2)c(Cl)c1 | -2.43%
NC(=O)C1CCCN1CCCc1ccc(Cl)cc1 (stereo unspecified) | 5.39%
CCOCc1ccc(NC(=O)N2CCOC3(CCC3)C2)cc1 | 4.29%
Cc1ccc(OCCn2cnc3oc(C)c(C(=O)O)c3c2=O)cc1 | -8.17%
NC(=O)C1CN(C(=O)C2(c3ccc(F)cc3F)CCCC2)CCO1 (stereo unspecified) | -5.92%
Cc1cc(NC(=O)N2CCOCC2)nn1-c1cccc(Cl)c1 | -1.57%
O=C(Cn1cc(NC(=O)c2ccc(F)cc2F)cn1)NC1CCCC1 | -0.561%
CN(Cc1ccsc1)C(=O)CN1CCc2c(ncn2C)C1 | 2.83%
CCN(CC(=O)NCCc1nc(C)no1)Cc1ccc(Cl)cc1 | 2.27%
O=C(Nc1cccn(Cc2ccc(F)cc2)c1=O)c1cnc[nH]1 | 0.0616%
CCOc1ccc(NC2CCN(C3CC3)C2=O)cn1 (stereo unspecified) | -0.387%
O=C(c1[nH]nc2c1CCCC2)N1CCC(OCCN2CCCCC2)C1 (stereo unspecified) | -4.52%
O=C1CCC(C(=O)Nc2ccc(=O)n(Cc3ccccc3Cl)c2)N1 (stereo unspecified) | -1.36%
Cc1cc(NC(=O)CN2CCc3nn(C)c(=O)cc3C2)on1 | -1.45%
Cc1nc(C2CCCN(C(=O)c3sccc3C3CC3)C2)no1 (stereo unspecified) | -3.74%
O=C1CCCN1Cc1nnc2n1CCCN(C(=O)c1ccco1)C2 | 8.3%

Structure (SMILES) | cytotoxicity at 10 µM
CCS(=O)(=O)N1CCc2c(cnc(-c3cccnc3)c2C(=O)O)C1 | 2.66%
CN(C)CCN1CCC2(CC1)CN(c1cccnc1)C(=O)CO2 | 1.7%
Cc1cc(N2CCCC(N(C)C)C2)n2nc(C)cc2n1 (stereo unspecified) | -53.5%
COCC1CCN(S(=O)(=O)N2C[C@@H](C)[C@](O)(C3CC3)C2)CC1 | 0.23%
COC[C@]1(O)CCN(Cc2c[nH]c(CC3CCCC3)n2)CC1(C)C | 17.7%
COc1ccc2[nH]nc(CN3CCC(C(=O)N4CCCCC4)CC3)c2c1 | -2.03%
O=C1CCN(C(=O)c2csc(-c3ccc(C(F)(F)F)cc3)n2)CCN1 | -12.3%
CCC(Nc1nc(CCN)nc2ccccc12)c1cc(C)ccn1 (stereo unspecified) | -12.9%
O=C(O)c1cc(-c2ccncc2F)cc(S(=O)(=O)N2CCCCCC2)c1 | -0.2%
Cc1nc(CC2CCN(C(=O)C(c3ccccc3C)N(C)C)CC2)no1 (stereo unspecified) | 4.66%
CN(CCCc1nccn1C)C(=O)C1CCN(C(=O)C2CCCC2)CC1 | -15.3%
CC(C)Cc1ncc2c(n1)CN(C(=O)c1ccc(Cn3ccnc3)o1)C2 | 3.09%
CC(c1cccc(-c2ncc(C#N)c(N)n2)c1)N(C)C (stereo unspecified) | -7.3%
CC(C)CCN1CC2(CCCN(C(=O)NCc3cccs3)C2)CCC1=O (stereo unspecified) | -11.9%
CCC(NC(=O)c1cc(CC(C)C)nn1C)c1cc(C)ccn1 (stereo unspecified) | -138%
Cn1ccnc1SCCNc1nccc(C(F)(F)F)n1 | -51%
CCn1c(C)cc(C(=O)N2CCCC(C(=O)c3nccn3C)C2)c1C (stereo unspecified) | 6.27%
CCN1CCN(C(=O)c2cc(-c3ccc(C)o3)n[nH]2)[C@H]2CS(=O)(=O)C[C@H]21 | -4.25%
CN(Cc1cn(CC2CCNCC2)nn1)CC1CCCCO1 (stereo unspecified) | -1.9%
CCn1c(C2CCCN(Cc3nccn3CCOC)C2)nn(C)c1=O (stereo unspecified) | 7.3%
Cc1cnn(CC(C)NCC(=O)NCCOc2ccccc2)c1 (stereo unspecified) | 1.36%

Structure (SMILES) | cytotoxicity at 10 µM
Cc1nccn1C1CCCN(C(=O)c2ccc3c(c2)CCC3)C1 (stereo unspecified) | -13.8%
CN(C)S(=O)(=O)c1ccc(CN2CCCC2c2ccsc2)o1 (stereo unspecified) | -8.72%
Cc1nn(C)c(C)c1C1CCCN1CC(=O)Nc1cc(C(C)C)no1 (stereo unspecified) | 2.07%
Cc1ccc(C(=O)N2CCC(Oc3c(C)cccc3C)CC2)c(=O)[nH]1 | -2.51%
Cc1nn(C)c(Cl)c1C1CCCN1Cc1ccc(C(N)=O)cc1 (stereo unspecified) | -3.69%
CC(C)(O)CN1CCN(C(=O)c2ccc3c(c2)COC3)CC1 | -0.644%
N#Cc1cccc(OCCN2CCn3c(nnc3C3CC3)C2)c1 | -7%
CN(C(=O)Cc1ccc(F)cc1)C1CCN(c2ccccn2)CC1 | -15.8%
CC(NC(=O)N1CCN(c2ccccc2O)CC1)c1nncn1C (stereo unspecified) | -6.01%
Cc1cn2c(n1)CCC(NC(=O)c1cc(C3CC3)[nH]n1)C2 (stereo unspecified) | -16.9%
CC(C)CCOCCNC(=O)Nc1cc(C(F)(F)F)c[nH]c1=O | -1.72%
Cc1cc(NC(=O)NCC(O)c2ccc(Cl)cc2Cl)n(C)n1 (stereo unspecified) | -5.38%
Cc1[nH]nc2ncc(C(=O)N3CCN(CC(C)O)CC3)cc12 (stereo unspecified) | -1.73%
CC(C)N1CCc2[nH]nc(C(=O)N3CCOCC3)c2C1 | -1.6%
CC[C@@H]1N(C)CCC[C@]12CCC(=O)N2Cc1ccncc1 | 3.67%
Cc1cccc(N2CCC3(CCCN(C(=O)c4cccnc4)C3)CC2)n1 | 3.77%
N#CC1(C(=O)N2C[C@@H]3CC[C@H]2CN(Cc2cscn2)C3)CCOCC1 | 2.39%
CC(C)CS(=O)(=O)N1C[C@@H]2C[C@H](C(=O)N3CCN(C)CC3)[C@H](C1)O2 | 0.508%
